The source made the active and inactive calls. No cut-off for these calls is given here.
How the values were obtained:
Salmonella typhimurium [1] = experiment: Antibacterial activity against 1 MOI Salmonella enterica subsp. enterica serovar Typhimurium infected in mouse J774A1 cells assessed as reduction in bacterial growth at 2.5 times MIC; type: functional, organism-based; settings: J774.A1
Outline: (§1)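 J774A.1 cells or thioglycolate-elicited BALB/c peritoneal macrophages seeded at 200,000/well, overnight 37°C 5% CO2; infected with GFP strain SDT1416, 1 h invasion, washed, 1 h in DMEM with 15 μg/ml gentamicin. Then fresh DMEM plus 15 μg/ml gentamicin with or without peptide (DMSO vehicle) for 24 h at 37°C; macrophages lysed with 1% Triton X-100, plated on LB agar for CFU.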

J774.A1 [2] = experiment: Drug uptake in mouse J774A1 cells at 0.5 uM after 5 mins by confocal laser microscopy; type: ADME, cell-based; settings: j774.a1, 5 min
Outline: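 Cells were seeded at 200,000 per chamber-slide well and left to adhere overnight at 37°C. They were then exposed in DMEM to peptide carrying an N-terminal rhodamine label, at 37°C or, where stated, 4°C. Cells were washed three times in PBS, fixed in 4% paraformaldehyde for 30 min, and mounted in antifade. Optical slices near the cell centre were imaged by confocal laser microscopy.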

Salmonella typhimurium [3] = experiment: Antibacterial activity against 10 MOI Salmonella enterica subsp. enterica serovar Typhimurium G785 transfected with SOS-inducible beta-galactosidase reporter infected in mouse J774A1 cells assessed as SOS induction at 100 uM after 4 hrs postinfection; type: functional, J774.A1
Outline: (§2)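 J774A.1 cells infected at MOI 10 with sulA promoter-lacZ reporter strain G785 using the gentamicin-protection protocol, treated with peptide (DMSO vehicle controls) plus 15 μg/ml gentamicin for 4 or 24 h. Released bacteria were plated for colony counts in parallel, and were incubated with 33 μM C12FDG (with 0.2 mM EDTA) in LB for 2 h at 37°C. Flow cytometry gave % fluorescein-positive among LPS-antibody-positive particles; Wilcoxon exact test.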

J774.A1 [4] = experiment: Drug uptake in mouse J774A1 cells assessed as dimer to monomer peptide ratio at 150 uM after 5 hrs at 4 degC by HPLC analysis; type: ADME, cell-based; settings: j774.a1, 5 h
Outline: (§3)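 J774A.1 cells were incubated with unlabeled peptide for 5 or 24 h at 37°C or 4°C, washed in ice-cold PBS and lysed with NP-40 buffer. Lysates were run on reverse-phase HPLC with an acetonitrile/0.1% TFA gradient and A280 fractions. Monomer (~17.5 min) and dimer (~17.75 min) peak areas were compared against a standard curve. Intracellular mM was calculated using 300,000 cells and 1 pl/cell, with concentration expressed as monomer mass.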

Salmonella typhimurium [5] = experiment: Antibacterial activity against 10 MOI Salmonella enterica subsp. enterica serovar Typhimurium G785 transfected with SOS-inducible beta-galactosidase reporter infected in mouse J774A1 cells assessed as bacterial number at 50 uM after 4 hrs postinfection; type: functional, J774.A1; outline: as §2
Salmonella typhimurium [6] = experiment: Antibacterial activity against 1 MOI Salmonella enterica subsp. enterica serovar Typhimurium infected in mouse peritoneal macrophages assessed as reduction in bacterial growth at 150 uM after 24 hrs relative to DMEM control; type: functional; set-up: scale not given: the % may be the effect or the level left; outline: as §1
J774.A1 [7] = experiment: Drug uptake in mouse J774A1 cells assessed as total peptide concentration at 100 uM after 24 hrs at 37 degC by HPLC analysis; type: ADME, cell-based; settings: j774.a1, 24 h; outline: as §3
[8] = Cytotoxicity against mouse peritoneal macrophages assessed as dead cells at 100 uM by propidium iodide assay; type: cell-based; settings: peritoneal macrophage cell
Outline: (§4)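 Cells seeded at 300,000/well and allowed to adhere, then given fresh DMEM with or without peptide for 24 h. Cells trypsinized, stained with a mammalian Live/Dead viability/cytotoxicity kit and analyzed by flow cytometry. Wilcoxon exact test.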

Salmonella typhimurium [9] = experiment: Antibacterial activity against 1 MOI Salmonella enterica subsp. enterica serovar Typhimurium infected in mouse J774A1 cells assessed as reduction in bacterial growth at 50 uM after 24 hrs; type: functional, J774.A1; set-up: scale not given: the % may be the effect or the level left; outline: as §1
[10] = Cytotoxicity against mouse peritoneal macrophages assessed as live cells at 50 uM by calcein AM assay; type: cell-based, Peritoneal macrophage cell; settings: read-out: Activity; outline: as §4
J774.A1 [11] = experiment: Drug uptake in mouse J774A1 cells assessed as total peptide concentration at 150 uM after 5 hrs at 37 degC by HPLC analysis; type: ADME, cell-based; settings: j774.a1, 5 h
Outline: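 J774A.1 cells were seeded at 300,000 per well and allowed to adhere for 24 h at 37°C in 5% CO2. Medium was replaced with DMEM containing unlabeled peptide, and cells were held at 37°C or 4°C. After three washes in ice-cold PBS, cells were lysed in NP-40 buffer and debris spun out. Reverse-phase HPLC was read at 280 nm. Peaks at 17.5 and 17.75 min were integrated against a standard curve. Intracellular mM was calculated from 300,000 cells at 1 pl each, using monomer mass.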

J774.A1 [12] = experiment: Drug uptake in mouse J774A1 cells assessed as dimer to monomer peptide ratio at 150 uM after 5 hrs at 37 degC by HPLC analysis; type: ADME, cell-based; settings: j774.a1, 5 h; outline: as §3
[13] = Drug uptake in mouse peritoneal macrophages assessed as total peptide concentration at 100 uM after 24 hrs at 37 degC by HPLC analysis; type: ADME, cell-based; settings: peritoneal macrophage cell
Outline: (§5)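 Macrophages were elicited in 8–12-week-old female BALB/c mice with 4% thioglycolate i.p. and harvested by lavage 4 days later. Cells were seeded at 300,000 per well for 24 h, then given unlabeled peptide in DMEM for 24 h at 37°C. Lysates were run on reverse-phase HPLC at A280. Monomer (17.5 min) and dimer (17.75 min) peak areas were compared with a standard curve. Concentration assumed 1 pl per cell; values are means of three determinations.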

J774.A1 [14] = experiment: Drug uptake in mouse J774A1 cells assessed as dimer to monomer peptide ratio at 100 uM after 5 hrs at 4 degC by HPLC analysis; type: ADME, cell-based; settings: j774.a1, 5 h; outline: as §3
[15] = Cytotoxicity against mouse peritoneal macrophages assessed as dead cells at 150 uM by propidium iodide assay; type: cell-based; settings: peritoneal macrophage cell; outline: as §4
J774.A1 [16] = experiment: Drug uptake in mouse J774A1 cells assessed as dimer to monomer peptide ratio at 150 uM after 24 hrs at 37 degC by HPLC analysis; type: ADME, cell-based; settings: j774.a1, 24 h; outline: as §3
Salmonella typhimurium [17] = experiment: Antibacterial activity against 10 MOI Salmonella enterica subsp. enterica serovar Typhimurium G785 transfected with SOS-inducible beta-galactosidase reporter infected in mouse J774A1 cells assessed as SOS induction at 100 uM after 24 hrs postinfection; type: functional, J774.A1; outline: as §2
Salmonella typhimurium [18] = experiment: Antibacterial activity against 1 MOI Salmonella enterica subsp. enterica serovar Typhimurium infected in mouse peritoneal macrophages assessed as reduction in bacterial growth at 50 uM after 24 hrs; type: functional; set-up: scale not given: the % may be the effect or the level left; outline: as §1
Salmonella typhimurium [19] = experiment: Antibacterial activity against 10 MOI Salmonella enterica subsp. enterica serovar Typhimurium G785 transfected with SOS-inducible beta-galactosidase reporter infected in mouse J774A1 cells assessed as SOS induction at 150 uM after 4 hrs postinfection; type: functional, J774.A1; outline: as §2
Salmonella typhimurium [20] = experiment: Antibacterial activity against 1 MOI Salmonella enterica subsp. enterica serovar Typhimurium infected in mouse peritoneal macrophages assessed as reduction in bacterial growth after 24 hrs; type: functional, organism-based; outline: as §1
[21] = Cytotoxicity against mouse J774A1 cells assessed as live cells at 100 uM by calcein AM assay; type: cell-based, J774.A1; settings: read-out: Activity; outline: as §4
J774.A1 [22] = experiment: Drug uptake in mouse J774A1 cells assessed as total peptide concentration at 100 uM after 5 hrs at 4 degC by HPLC analysis; type: ADME, cell-based; settings: j774.a1, 5 h; outline: as §3
Salmonella typhimurium [23] = experiment: Antibacterial activity against 1 MOI Salmonella enterica subsp. enterica serovar Typhimurium infected in mouse J774A1 cells assessed as fold reduction in bacterial growth at 100 uM after 24 hrs; type: functional, J774.A1; outline: as §1
[24] = Drug uptake in mouse peritoneal macrophages assessed as dimer to monomer peptide ratio at 150 uM after 24 hrs at 37 degC by HPLC analysis; type: ADME, cell-based; settings: peritoneal macrophage cell; outline: as §5

Drug uptake (J774.A1 [2]): Active | Ratio (J774.A1 [4]): 8.8 | Drug uptake (J774.A1 [7]): 16.9 mM | Drug uptake (J774.A1 [11]): 28.9 mM | Ratio (J774.A1 [12]): 11 | Drug uptake [13]: 7.4 mM | Ratio (J774.A1 [14]): 2.7 | Ratio (J774.A1 [16]): 12.5 | Drug uptake (J774.A1 [22]): 7.7 mM | Ratio [24]: 11.4
Structure (SMILES): N=C(N)NCCC[C@@H](NC(=O)[C@@H](CS)NC(=O)[C@@H](Cc1ccc(O)cc1)NC(=O)[C@@H](Cc1c[nH]c2ccccc12)NC(=O)[C@@H](CCCNC(=N)N)NC(=O)[C@H](N)Cc1c[nH]c2ccccc12)C(=O)O
Activity (Salmonella typhimurium [1]): Active | Activity (Salmonella typhimurium [3]): 1.3% | Activity (Salmonella typhimurium [5]): 57.1% | Activity (Salmonella typhimurium [6]): 72.3% | Activity [8]: 3.1% | Activity (Salmonella typhimurium [9]): 68.5% | viability at 50 µM [10]: 94.2% | Activity [15]: 9.2% | Activity (Salmonella typhimurium [17]): 16.5% | Activity (Salmonella typhimurium [18]): 34% | Activity (Salmonella typhimurium [19]): 8.5% | Activity (Salmonella typhimurium [20]): Dose-dependent effect | viability at 100 µM [21]: 58.9% | fold change (FC) (Salmonella typhimurium [23]): > 100
